The subject of one assay is Plasmodium falciparum. In words: Antiplasmodial activity against chloroquine-resistant Plasmodium falciparum W2 as parasite DNA microfluorimetric assay. The format is functional, organism-based. In a few lines: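 P. falciparum W2 (chloroquine-resistant) grown by the Trager–Jensen method at 2% hematocrit in RPMI 1640 with 10% human serum. Growth inhibition read microfluorimetrically by PicoGreen intercalation into parasite DNA. IC50 in µM.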

For a further assay, the system named is Trypanosoma cruzi. The assay is described as follows: Antitrypanosomal activity against Trypanosoma cruzi Tulahuen C4 infected in african green monkey Vero cells assessed as growth inhibition of […] by beta-galactosidase reporter gene assay. Format: functional, organism-based. In a few lines:
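Recombinant Tulahuen clone C4 expressing β-galactosidase reporter; […] grown inside Vero cells with test samples. β-Gal cleavage of chlorophenol red-β-D-galactoside (CPRG) read colorimetrically at 570 nm. IC50 taken as concentration giving 50% inhibition of parasite growth versus untreated control, on duplicate samples.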
Background: A reporter such as luciferase makes a cellular process visible.

For 33 compounds, IC50 results are on record in ChEMBL document CHEMBL1158069, “Antiplasmodial metabolites isolated from the marine octocoral Muricea austera” (J Nat Prod, 2006).

As usually defined, the IC50 is the concentration that gives 50% inhibition.

Where only a bound is given, the exact number is not on record here.

`O=C(NCCc1ccc(OC(=O)c2ccccc2)cc1)c1ccccc1`: the IC50 with Plasmodium falciparum came to 64 µM.
Regarding `NCCc1ccc(O)cc1` [TYRAMINE], in the assay with Plasmodium falciparum, the IC50 is 160 µM.
As for `CO[C@@H]1OC[C@H](OC(C)=O)[C@H](OC(C)=O)[C@H]1OC(C)=O`, the IC50 with Plasmodium falciparum and in the assay on Trypanosoma cruzi was above 50 µM in each case.
On to `CCCCCCCCCC(C)CC(=O)NCCc1ccc(O)cc1` (stereo not given), for which the IC50 with Plasmodium falciparum is 45 µM; in the assay on Trypanosoma cruzi, above 50 µM.
In the case of `CCCCCCCCCC(=O)NCCc1ccc(O)cc1`, the midpoint of inhibition in the assay on Plasmodium falciparum, the IC50, lay at 72 µM.
Turning to `CCCCCCCCCCCC(=O)NCCc1ccc(O)cc1`, inhibition in the assay with Plasmodium falciparum was half-maximal at 47 µM (IC50).
On the same count and under the same terms, then `O=CNCCc1ccc(O)cc1`, with above 50 µM.
Take `CCCCO[C@@H]1OC[C@H](OC(C)=O)[C@H](OC(C)=O)[C@H]1OC(C)=O`: the IC50 in the assay with Plasmodium falciparum and in the assay on Trypanosoma cruzi was above 50 µM each time.
Turning to `CCCCCCCCCCCC(=O)O[C@@H]1[C@@H](OC(=O)CCCCCCCCCCC)[C@H](OC)OC[C@@H]1OC(=O)CCCCCCCCCCC`, the IC50 in the assay with Plasmodium falciparum and in the assay on Trypanosoma cruzi was above 50 µM in each case.
As for `CO[C@H]1OC[C@H](OC(=O)c2ccccc2)[C@H](OC(=O)c2ccccc2)[C@H]1OC(=O)c1ccccc1`, the values for the IC50 in the assay with Plasmodium falciparum and in the assay on Trypanosoma cruzi were 35 µM and above 50 µM, respectively.
For the compound `CC/C=C\C/C=C\C/C=C\CCCC(=O)NCCc1ccc(O)cc1`, in the assay with Plasmodium falciparum, the IC50 was 38 µM.
Still for that read-out and setting: then `CCCCCCCCCCCC(=O)NCCc1cc(Br)c(O)c(Br)c1`, with 17 µM.
Take `C=C[C@]1(C)Cc2occ(C)c2C[C@H]1C(=C)OC(C)=O`: the values for the concentration for half-maximal inhibition (IC50) with Plasmodium falciparum and in the assay on Trypanosoma cruzi were 42 µM and 173 µM, respectively.
The compound `CCCCCCC(O)CCCCCCCCCCC(=O)NCCc1ccc(O)cc1` (stereo not given) registered an IC50 in the assay with Plasmodium falciparum of 62 µM.
As for `CCCCCCCCC/C(C)=C\C(=O)NCCc1ccc(O)cc1`, the IC50 in the assay on Plasmodium falciparum was 36 µM; in the assay with Trypanosoma cruzi it was above 50 µM.
Regarding `CC(=O)NCCc1ccc(O)cc1`, the half-inhibitory concentration (IC50) with Plasmodium falciparum was above 50 µM.
`CC(=O)O/C1=C/Cc2c(C)coc2C/C(C)=C/CC1`: the IC50 with Plasmodium falciparum is above 50 µM.
In the assay on Plasmodium falciparum, `O=C(NCCc1ccc(O)cc1)c1ccccc1` showed an IC50 above 50 µM.
Take `CO[C@@H]1OC[C@H](OC(=O)c2ccccc2)[C@H](OC(=O)c2ccccc2)[C@H]1OC(=O)c1ccccc1`: the IC50 is 21 µM in the assay with Plasmodium falciparum and above 50 µM with Trypanosoma cruzi.
Turning to `CO[C@@H]1O[C@H](C)[C@H](OC(=O)c2ccccc2)[C@H](OC(=O)c2ccccc2)[C@H]1OC(=O)c1ccccc1`, the IC50 was 36 µM in the assay with Plasmodium falciparum and above 50 µM in the assay on Trypanosoma cruzi.
In the assay on Plasmodium falciparum, `CCCCCCCCCCCCNC(=O)CCc1ccc(O)cc1` had an IC50 of 24 µM.
For the compound `CO[C@H]1O[C@H](COC(=O)c2ccccc2)[C@H](OC(=O)c2ccccc2)[C@H](OC(=O)c2ccccc2)[C@H]1OC(=O)c1ccccc1`, the IC50 in the assay with Plasmodium falciparum is 29 µM; in the assay with Trypanosoma cruzi it was above 50 µM.
As to `CO[C@@H]1O[C@H](COC(=O)c2ccccc2)[C@H](OC(=O)c2ccccc2)[C@H](OC(=O)c2ccccc2)[C@H]1OC(=O)c1ccccc1`, the IC50 in the assay on Plasmodium falciparum and with Trypanosoma cruzi was above 50 µM throughout.
In the case of `CC1CS(=O)(=O)CCN1/N=C/c1ccc([N+](=O)[O-])o1` (stereo not given) [NIFURTIMOX], the concentration for half-maximal inhibition (IC50) in the assay on Trypanosoma cruzi was determined as 11 µM.
As for `CCCCCCCCCCCC(=O)O[C@@H]1[C@@H](OC(=O)CCCCCCCCCCC)[C@@H](OC)OC[C@@H]1OC(=O)CCCCCCCCCCC`, the IC50 in the assay on Plasmodium falciparum and in the assay with Trypanosoma cruzi was above 50 µM throughout.
As for `C=C[C@H]1CC[C@H]2[C@@H]3CC=C4C[C@@H](O[C@@H]5OC[C@@H](O)[C@@H](OC(C)=O)[C@@H]5O)CC[C@]4(C)[C@H]3CC[C@]12C`, the IC50 turned out to be 67 µM in the assay on Plasmodium falciparum and 96 µM in the assay with Trypanosoma cruzi.
With `C=C[C@H]1CC[C@H]2[C@@H]3CC=C4C[C@@H](O[C@@H]5OC[C@@H](OC(C)=O)[C@@H](O)[C@@H]5O)CC[C@]4(C)[C@H]3CC[C@]12C`, the figures for the half-inhibitory concentration (IC50) in the assay with Plasmodium falciparum and with Trypanosoma cruzi were 80 µM and 101 µM, respectively.
With `CO[C@H]1O[C@H](C)[C@H](OC(=O)c2ccccc2)[C@H](OC(=O)c2ccccc2)[C@H]1OC(=O)c1ccccc1`, the IC50 in the assay with Plasmodium falciparum is 43 µM; in the assay with Trypanosoma cruzi, above 50 µM.
`CCCCCCCCCCCCCC(=O)NCCc1ccc(O)cc1` gave an IC50 with Plasmodium falciparum of 34 µM.
Turning to `C=C[C@H]1CC[C@H]2[C@@H]3CC=C4C[C@@H](O[C@@H]5OC[C@@H](OC(C)=O)[C@@H](OC(C)=O)[C@@H]5OC(C)=O)CC[C@]4(C)[C@H]3CC[C@]12C`, the IC50 with Plasmodium falciparum and in the assay on Trypanosoma cruzi was 28 µM throughout.
In the assay with Plasmodium falciparum, `CC[C@H](O)CC(=O)NCCc1ccc(O)cc1` yielded a half-inhibitory concentration (IC50) above 50 µM.
Same read-out and setting: then `O=C(CCCCC(=O)NCCc1ccc(O)cc1)NCCc1ccc(O)cc1`, with 117 µM.
As for `O[C@@H]1[C@@H](O)[C@@H](O)CO[C@H]1O` [L-ARABINOSE], the concentration for half-maximal inhibition (IC50) with Plasmodium falciparum and with Trypanosoma cruzi was above 50 µM throughout.
